Screening data as filed in PubChem BioAssay.
procasp3 activ – activators of human procaspase-3 | P42574 | recombinant procaspase-3 D3A, Ac-DEVD-pNA absorbance 405 nm | activation, % at 8.5 µM | 0.11% of 330,000 active | AID 463141;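 active = activation above the mean of all tested compounds plus 3 SD, cut at about 21% in these data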;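 also: 0% = DMSO alone and 100% = DMSO wells spiked with extra 5 µM PC-3 D3A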
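assay system = Procaspase-3 D3A mutant | signal = absorbance at 405 nm, 0 and 120 min | times = 1 h preincubation plus 2 h reaction at 25 °C | repeats = single replicate | read-out = % activation between DMSO and enzyme-spiked controls | medium = Zinc-free HEPES saline buffer with Triton X-100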
AHR act – human AHR activation; 2.5% of 320,000 active; AHR-responsive luciferase reporter cells, luminescence; P35869; activation, % at 5 µM; in the data active = activation above about 47%;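 also: 0% = vehicle wells and 100% = reference agonist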
proCasp7 act – counter-screen: procaspase-7 (human) activation. recombinant procaspase-7, Ac-DEVD-pNA absorbance 405 nm; D23A/D198A/D206A triple mutant, cannot self-cleave; scale: DMSO 0, 5 µM enzyme 100. activation, % at 8.5 µM. 0.093% of 330,000 active;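 active = percent activation above the screen-wide mean plus 3 SD, cut at about 25% in these data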
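Material: Procaspase-7 triple mutant (PC-7 D3A) | Quantity: 2 µM procaspase-7 mutant as dispensed | Reagent: DEVD-pNA substrate | Times: 1 h preincubation, 2 h reaction | Technique: 405 nm absorbance of p-nitroaniline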
PolyA inhibitor – inhibitors of polyadenylation in S. cerevisiae; S. cerevisiae SKY197-pL101 polyadenylation reporter, beta-gal luminescence; efflux-impaired pdr1/pdr3 knockout yeast; score 100 = 6 SD above DMSO; activity score, % at 12 µM; 0.02% of 300,000 active;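 active = lowest replicate activity score at least 50, where 100 means six control SD above control mean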;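 also: yeast exposed to compound for 9 h at 30 °C; higher score means more reporter readthrough which indicates perturbed polyadenylation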
AHR act cf – human AHR activation, confirmation; human cells, AHR-responsive luciferase reporter, luminescence; activation, % at 9 µM; 87% of 2,300 active; shares compounds with AHR act; in the data active = activation above about 49%;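 also: HepG2 hepatoma cells carrying a DRE-driven firefly luciferase reporter; 0% = vehicle wells and 100% = reference agonist wells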
PXR act counter – activates human PXR in AHR activator counter-screen; shares compounds with AHR act; cell-based PXR reporter, luciferase luminescence; activation, % at 11.6 µM; 88% of 2,300 active; in the data active = activation above about 11%;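 also: human hepatoma DPX-2 cells expressing full-length human PXR; 0% = DMSO and 100% = reference agonist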
* marks the source's active call; other numbers are inactive results; . = not tested or not shown. Hits are enriched below; roughly 2.6% of the tested compounds scored in any of these assays.

SMILES	procasp3 activ	AHR act	proCasp7 act	PolyA inhibitor	AHR act cf	PXR act counter
O=S(=O)(NCc1c(Cl)cccc1Oc1ccccc1)c1ccc(F)cc1	-4.1	-0.8	-0.1	-2.1	.	.
C(=N\Nc1ncnc2sc3c(c12)CCC3)/c1ccncc1	-2.5	81.4*	-3.8	-4.0	124.4*	28.6*
CCCCN1C(=O)C(=O)N(CC(=O)N2CCc3ccccc32)C1=O	-5.8	13.0	0.8	.	.	.
CCn1nc(C(=O)Nc2cccc3ccccc23)c(Cl)c1Cl	-5.8	85.0*	-4.0	-22.1	95.5*	16.6*
CC(=O)Nc1ccc(S(=O)(=O)NC2(C(F)(F)F)NC(=O)N(Cc3ccccc3)C2=O)cc1 (stereo not given)	4.9	-1.5	-2.0	-4.7	.	.
Cn1ccsc1=NC(=O)c1ccc(Cl)cc1	4.5	87.8*	-5.5	-7.3	125.9*	25.2*
NC(=O)C1(N2CCCCC2)CCN(C(=O)c2cccn3c(=O)c4cc(Cl)ccc4nc23)CC1	-0.3	26.1	0.8	15.2	.	.
CCOC(=O)Nc1nnc(-c2ccccc2OC)s1	2.7	98.2*	-11.2	-0.5	125.3*	29.2*
COc1ccccc1NC(=O)NCc1ccc2c(c1)OCO2	.	.	.	-2.5	.	.
O=C(CSc1nc2ncc(Br)cc2[nH]1)c1cccc([N+](=O)[O-])c1	-10.5	92.1*	-6.8	3.0	67.3*	98.4*
Cc1cc(C)c(C#N)c(SCC(=O)c2cccs2)n1	-13.1	165.1*	-8.6	-1.3	111.6*	28.3*
COc1ccccc1C(=O)Nc1ccc2c(c1)OCCO2	2.4	1.0	12.8	-1.8	.	.
O=[N+]([O-])c1ccc(N/N=C\c2ccccc2OCc2ccccc2)cc1	-29.2	84.7*	-36.4	-20.9	61.9*	46.3*
CCOc1ccccc1CN1CCNC(=O)C1CC(=O)NCCN1CCOC1=O (stereo not given)	3.4	3.2	2.4	4.1	.	.
CC(C)(C)c1ccc(CSc2nc(N)cc(=O)[nH]2)cc1	2.9	8.9	1.8	13.9	.	.
O=C1N=c2ccc(Br)cc2=C1c1sc(=S)n(NS(=O)(=O)c2ccccc2)c1O	-10.7	82.9*	-9.3	-19.0	20.3	23.3*
COc1ccc(C)cc1Nc1nc(-c2c[nH]c3ccccc23)cs1	-15.0	89.3*	-19.9	0.4	64.0*	16.6*
Oc1c(C=NCc2ccc(F)cc2)[nH]c2ccc(Br)c(Cl)c12	-3.3	81.2*	3.1	18.2	85.5*	31.1*
Cc1ccc(NCc2ccccc2OCc2ccccc2F)cc1	3.3	106.3*	5.2	-1.0	81.8*	36.4*
Cc1noc(C)c1C(=O)N(CC(=O)Nc1ccccc1Br)Cc1ccco1	2.8	-1.9	5.0	.	.	.
Cc1c(C(=O)NCCCN2CCOCC2)oc2c1C1(CCC2)SCCS1	-8.6	109.4*	9.3	13.1	94.6*	180.5*
COc1cccc(NC(=O)c2sc3nc(N4CCOCC4)c4c(c3c2N)CCCC4)c1	-3.8	-2.8	-14.4	-10.4	.	.
Cc1c(C(=O)Nc2ccccc2)csc1-c1ccccc1	0.5	-5.4	7.2	1.6	.	.
C/C(=N/Nc1ccc(C(=O)O)cc1)c1ccc(O)c(O)c1O	-6.6	-7.1	-13.1	-1.3	.	.
NS(=O)(=O)c1ccc(NC2=CC(=O)C(=O)c3ccccc32)cc1	2.1	114.3*	-6.4	9.7	19.8	5.0
SMILES	procasp3 activ	AHR act	proCasp7 act	PolyA inhibitor	AHR act cf	PXR act counter
O=C1c2ccccc2C(=O)N1c1nc2nccc(-c3ccccc3)n2n1	5.1	1.5	5.8	1.1	.	.
COc1cc(NC(=O)c2csc(N)n2)cc(C(=O)Nc2cccc(C(F)(F)F)c2)c1	-0.3	85.2*	-10.0	-0.9	91.1*	32.2*
CN(C)S(=O)(=O)c1cccc(C(=O)Nc2cc(Cl)ccc2O)c1	4.3	84.0*	-3.0	-1.4	46.3	89.8*
CN1CCc2c(sc3c2C(=O)NC(c2cccs2)N3)C1 (stereo not given)	0.6	85.1*	-8.6	-6.8	91.8*	36.5*
OCCC1CN(Cc2ccc3c(c2)CCO3)CCN1Cc1ccc(F)cc1 (stereo not given)	-1.4	2.4	5.3	-4.0	.	.
Cc1cc(C)c(C#N)c(SCC(=O)c2ccccc2)n1	-10.6	147.6*	-6.3	4.9	153.0*	28.6*
C=CCc1c(C)nc(SC)nc1Nc1ccc(C(C)=O)cc1	2.7	82.6*	-3.2	-19.2	73.0*	119.6*
O=C(OCC(=O)N1CCOCC1)c1ccc(Cl)cc1[N+](=O)[O-]	-6.3	-1.0	6.7	-7.8	.	.
C/C(=N\OC(=O)NC(C)C)c1sc(-c2ccc(Cl)cc2)nc1C	-2.5	109.3*	5.4	-7.5	104.2*	16.7*
COc1ccc(N2CCN(C(=O)CCC(=O)N3Cc4ccccc4Oc4ncccc43)CC2)cc1	-0.1	3.9	-7.9	-2.7	.	.
Cc1c(Cl)cccc1N(Cc1ccc(C(=O)O)cc1)S(=O)(=O)c1ccccc1	-2.8	3.1	7.7	-29.2	.	.
COc1cc(NC(=O)C/C(C)=N/NC(=O)C(=O)NC2CCCCC2)c(OC)cc1Cl	2.6	96.6*	6.1	-14.5	11.1	9.7
COc1cccc(/C=C/c2ccc3cccc(O)c3n2)c1OC	2.1	81.4*	1.9	-4.0	65.0*	13.1*
CCOC(=O)Cc1cc(=O)n2[nH]c(-c3ccccc3)cc2n1	3.6	4.2	8.1	-0.5	.	.
Cc1c(O)ccc2c(CC(=O)N[C@@H](Cc3ccc(O)cc3)C(=O)O)cc(=O)oc12	.	.	.	-8.9	.	.
O=C(CNC(=O)c1ccc(Br)o1)Nc1cccc(S(=O)(=O)N2CCCC2)c1	6.8	4.0	-3.9	-17.1	.	.
CN1/C(=C/C(=O)C2CCC2)Sc2ccccc21	-16.5	138.0*	-19.6	-14.4	137.6*	22.6*
Oc1ccc(NCc2ccccc2OCc2ccccc2F)cc1	0.4	8.4	-17.6	-0.5	.	.
Cc1ccc(N2CC(C(=O)N/N=C/c3c(F)cccc3Cl)CC2=O)cc1 (stereo not given)	1.1	7.0	2.7	-17.3	.	.
CCOC(=O)C1CCN(C(=O)c2cc3ccccc3oc2=O)CC1	1.0	3.5	-0.8	3.6	.	.
O=C1c2ccccc2C(=O)c2c1ncn2-c1ccccc1	-5.0	87.2*	4.8	-21.2	129.7*	32.6*
COc1ccc(C2CC(c3cccs3)=NN2C(=O)CSc2nc3ccccc3o2)cc1 (stereo not given)	2.6	93.3*	3.2	-1.5	49.5*	44.9*
CN(c1ccccc1)c1nc(-n2ccnc2)nc(-n2ccnc2)n1	-8.2	91.5*	-1.1	-32.6	106.5*	29.2*
O=c1ccc(S(=O)(=O)N2CCCC2)cn1Cc1ccc(Cl)cc1Cl	11.0	0.3	9.6	.	.	.
C(=N\Nc1nncc2ccccc12)/c1ccccn1	0.8	5.1	0.7	-12.2	.	.
